The source made the active and inactive calls. The calls are words filed in the database; no cut-off is given here.
Assays:
SK-BR-3 = assay: Antiproliferative activity against human SK-BR-3 cells expressing c-MET assessed as reduction in cell viability incubated for 72 hrs by MTT assay; assay type: functional, cell-based; details: SK-BR-3, 72 h
Method in brief: (§1)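 Cells plated at 1×10⁴/well (6 wells/group) in RPMI-1640 with 10% FBS and left to adhere overnight. They were then switched to serum-free RPMI-1640 with 40 ng/mL HGF as mitogen plus at least four compound concentrations, or DMSO vehicle (final ≤0.1%), for 72 h, refed every other day. MTT (1 mg/mL) was added for 4 h, formazan dissolved in DMSO, and A570 read. Cell number came from a standard curve, survival was expressed versus DMSO, and IC50 was fitted by nonlinear regression.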

MDA-MB-231 [1] = assay: Antiproliferative activity against human MDA-MB-231 cells expressing c-MET assessed as reduction in cell viability incubated for 72 hrs by MTT assay; assay type: functional, cell-based; details: MDA-MB-231, 72 h
Method in brief: (§2)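 MTT proliferation. Cells in exponential growth were seeded at 1×10⁴/well (6 wells/group) in RPMI-1640 with 10% FBS and left to adhere overnight. They were then switched to serum-free RPMI-1640 with 40 ng/mL HGF as mitogen plus test doses (at least four concentrations) or DMSO vehicle (≤0.1% final), refreshed every other day. After 72 h, 1 mg/mL MTT was added for 4 h, DMSO solubilized, A570 read. Cell number came from a standard curve, and IC50 was fitted by nonlinear regression of log concentration versus % survival.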

[2] = Antiproliferative activity against human MCF7-DOX cells expressing c-MET assessed as reduction in cell viability incubated for 72 hrs by MTT assay; assay type: functional, cell-based; method in brief: as §2
[3] = biological target: T1, Hepatocyte growth factor receptor (Homo sapiens, UniProt P08581); assay: Inhibition of recombinant human His-tagged c-MET expressed in baculovirus expression system assessed as reduction in c-MET phosphorylation at 5 uM using Tyr6 as substrate incubated for 1 hr by Z'-lyte assay relative to control
Method in brief: (§3)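 Cell-free Z′-LYTE Tyr6 assay with recombinant human wild-type or M1250T mutant c-Met kinase at 2500 ng/mL, plus 200 μM ATP, 4 μM Tyr6 peptide and inhibitor. Reaction ran 1 h at room temperature, followed by protease development for 1 h. Readout was the 445/520 nm emission ratio. IC50 from nonlinear regression of log concentration vs % phosphorylation; n=3/dose.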

MCF7 = assay: Antiproliferative activity against human MCF7 cells expressing c-MET assessed as reduction in cell viability incubated for 72 hrs by MTT assay; assay type: functional, cell-based; details: MCF7, 72 h; method in brief: as §1
MDA-MB-231 [4] = assay: Antiinvasive activity against human MDA-MB-231 cells assessed as reduction in HGF-mediate cell invasion at 30 uM incubated for 24 hrs by fluorescence based assay relative to control; assay type: functional; parameters: scale not given: the % may be the effect or the level left
Method in brief: (§4)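 Cells starved 16 h in serum-free RPMI-1640, then 25,000 cells placed in rehydrated basement-membrane inserts. The bottom wells held 5% serum medium with test compound or DMSO vehicle, and invasion was induced with 40 ng/mL HGF. After 24 h at 37 °C, invaded cells were stained with calcein AM and read at ex 485/em 520 nm. Cell number came from a standard curve; triplicates.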

BT-474 = assay: Antiproliferative activity against human BT-474 cells expressing c-MET assessed as reduction in cell viability incubated for 72 hrs by MTT assay; assay type: functional, cell-based; details: BT-474, 72 h; method in brief: as §1
MDA-MB-468 = assay: Antiproliferative activity against human MDA-MB-468 cells expressing c-MET assessed as reduction in cell viability incubated for 72 hrs by MTT assay; assay type: functional, cell-based; details: MDA-MB-468, 72 h; method in brief: as §1
[5] = biological target: T1, Hepatocyte growth factor receptor; assay: Inhibition of recombinant human His-tagged c-MET expressed in baculovirus expression system assessed as reduction in c-MET phosphorylation at 10 uM using Tyr6 as substrate incubated for 1 hr by Z'-lyte assay relative to control; method in brief: as §3
MDA-MB-231 [6] = assay: Antiinvasive activity against human MDA-MB-231 cells assessed as reduction in HGF-mediate cell invasion at 15 uM incubated for 24 hrs by fluorescence based assay relative to control; assay type: functional; parameters: scale not given: the % may be the effect or the level left; method in brief: as §4
MOLT-4 = assay: Cytotoxicity against human MOLT-4 cells assessed as reduction in cell viability incubated for 72 hrs by MTT assay; assay type: functional, cell-based; details: MOLT-4, 72 h
HL-60 = assay: Cytotoxicity against human HL-60 cells assessed as reduction in cell viability incubated for 72 hrs by MTT assay; assay type: functional, cell-based; details: HL-60, 72 h
A549 = assay: Cytotoxicity against human A549 cells assessed as reduction in cell viability incubated for 72 hrs by MTT assay; assay type: functional, cell-based; details: A549, 72 h
Bel-7402 = assay: Cytotoxicity against human Bel-7402 cells assessed as reduction in cell viability incubated for 72 hrs by MTT assay; assay type: functional, cell-based; details: Bel-7402, 72 h
[7] = Cytotoxicity against human MCF-10A cells assessed as cell viability at 10 uM incubated for 72 hrs by MTT assay; assay type: cell-based; details: read-out: Activity
[8] = Cytotoxicity against human MCF-10A cells assessed as cell viability at 20 uM incubated for 72 hrs by MTT assay; assay type: cell-based; details: read-out: Activity
[9] = biological target: Hepatocyte growth factor receptor (Homo sapiens, UniProt P08581, M1250T); assay: Inhibition of recombinant human His-tagged c-MET M1250T mutant expressed in baculovirus expression system assessed as reduction in c-MET phosphorylation using Tyr6 as substrate incubated for 1 hr by Z'-lyte assay
[10] = Cytotoxicity against human MCF-10A cells assessed as cell viability at 5 uM incubated for 72 hrs by MTT assay; assay type: cell-based; details: read-out: Activity
[11] = biological target: T1, Hepatocyte growth factor receptor; assay: Inhibition of c-MET in human MDA-MB-231 cells assessed as reduction in c-MET phosphorylation level at 15 to 30 uM incubated for 48 hrs by Western blot analysis; assay type: cell-based; details: dose 15-30 µM
Method in brief: (§5)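 MDA-MB-231 cells seeded at 1×10⁶ per 100 mm dish and left overnight. Cells were treated with compound or DMSO in serum-free medium containing HGF 50 ng/mL for 48 h. RIPA lysates (30 μg protein) were run on SDS-PAGE and transferred to PVDF. Membranes were blocked in 5% BSA/TBST and probed overnight at 4 °C with primary antibodies, then HRP secondary; chemiluminescent detection.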

[12] = Cytotoxicity against human MCF-10A cells assessed as cell viability at 30 uM incubated for 72 hrs by MTT assay; assay type: cell-based; details: read-out: Activity
MDA-MB-231 [13] = assay: Antitumor activity against GFP-tagged human MDA-MB-231 cells xenografted in athymic nude-Foxn1nu/Fox1+ mouse assessed as the reduction in tumor growth at 10 mg/kg, ip dosed 3 times per week for 3 weeks treatment started 14 days of post inoculation; assay type: functional; details: MDA-MB-231, ip, 504 h, read-out: TGI
Method in brief: (§6)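 Female athymic nude mice, 4–5 weeks old, received 1×10⁶ MDA-MB-231/GFP cells into the second mammary fat pad (orthotopic), n = 5/group. Dosing was 10 mg/kg i.p. 3×/week or DMSO/saline vehicle, starting on day 14 after inoculation. Tumor volume was taken as L/2 × W², with body weight and clinical signs monitored. Mice were killed on day 33 and tumors excised and weighed.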

MDA-MB-231 [14] = assay: Cytotoxicity against human MDA-MB-231 cells assessed as reduction in cell viability at 50 uM incubated for 24 hrs by LDH assay relative to control; assay type: functional
Method in brief: (§7)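 MDA-MB-231 cells seeded at 3×10⁴/well and allowed to attach, then treated in triplicate in 5% serum medium for 24 h at 37 °C. Triton X-100 gave maximum release, and […]. Supernatant was reacted with NAD⁺, lactate, INT and diaphorase for 30 min at room temperature, then read at A490. % cytotoxicity was computed relative to spontaneous and maximum release.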

[15] = biological target: T1, Hepatocyte growth factor receptor; assay: Inhibition of recombinant human His-tagged c-MET expressed in baculovirus expression system assessed as reduction in c-MET phosphorylation using Tyr6 as substrate incubated for 1 hr by Z'-lyte assay; method in brief: as §3
[16] = Toxicity in athymic nude-Foxn1nu/Fox1+ mouse assessed as effect on body weight at 10 mg/kg, ip dosed 3 times per week for 3 weeks treatment started 14 days of post inoculation; assay type: organism-based; details: in vivo, 504 h; method in brief: as §6
MDA-MB-231 [17] = assay: Antiinvasive activity against human MDA-MB-231 cells assessed as reduction in HGF-induced cell invasion incubated for 24 hrs by fluorescence based assay; assay type: functional; method in brief: as §4
T47D = assay: Antiproliferative activity against human T47D cells assessed as reduction in cell viability incubated for 72 hrs by MTT assay; assay type: functional, cell-based
Method in brief: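 Cells plated at 1×10⁴/well in RPMI-1640 with 10% FBS and left to adhere overnight. They were then fed serum-free RPMI-1640 containing 40 ng/mL HGF and at least four compound concentrations, 6 wells/group, for 72 h, with medium renewed every other day. MTT 1 mg/mL for 4 h, formazan dissolved in DMSO, A570. Cell number came from a standard curve; IC50 from nonlinear regression of log concentration vs % survival relative to DMSO.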

MDA-MB-231 [18] = assay: Reduction of c-MET expression level in human MDA-MB-231 cells at 15 to 30 uM incubated for 48 hrs by Western blot analysis; assay type: functional, cell-based; details: dose 15-30 µM; method in brief: as §5
MDA-MB-231 [19] = assay: Cytotoxicity against human MDA-MB-231 cells assessed as reduction in cell viability at 25 uM incubated for 24 hrs by LDH assay relative to control; assay type: functional; method in brief: as §7
MDA-MB-231 [20] = assay: cells; details: Homo sapiens, MDA-MB-231, 24 h
MDA-MB-231 [21] = assay: Antiinvasive activity against human MDA-MB-231 cells assessed as reduction in HGF-mediate cell invasion at 8 uM incubated for 24 hrs by fluorescence based assay relative to control; assay type: functional; parameters: scale not given: the % may be the effect or the level left; method in brief: as §4
MDA-MB-231 [22] = assay: Antiinvasive activity against human MDA-MB-231 cells assessed as reduction in HGF-mediate cell invasion at 4 uM incubated for 24 hrs by fluorescence based assay relative to control; assay type: functional; parameters: scale not given: the % may be the effect or the level left; method in brief: as §4

T1 sequence (P08581 whole entry): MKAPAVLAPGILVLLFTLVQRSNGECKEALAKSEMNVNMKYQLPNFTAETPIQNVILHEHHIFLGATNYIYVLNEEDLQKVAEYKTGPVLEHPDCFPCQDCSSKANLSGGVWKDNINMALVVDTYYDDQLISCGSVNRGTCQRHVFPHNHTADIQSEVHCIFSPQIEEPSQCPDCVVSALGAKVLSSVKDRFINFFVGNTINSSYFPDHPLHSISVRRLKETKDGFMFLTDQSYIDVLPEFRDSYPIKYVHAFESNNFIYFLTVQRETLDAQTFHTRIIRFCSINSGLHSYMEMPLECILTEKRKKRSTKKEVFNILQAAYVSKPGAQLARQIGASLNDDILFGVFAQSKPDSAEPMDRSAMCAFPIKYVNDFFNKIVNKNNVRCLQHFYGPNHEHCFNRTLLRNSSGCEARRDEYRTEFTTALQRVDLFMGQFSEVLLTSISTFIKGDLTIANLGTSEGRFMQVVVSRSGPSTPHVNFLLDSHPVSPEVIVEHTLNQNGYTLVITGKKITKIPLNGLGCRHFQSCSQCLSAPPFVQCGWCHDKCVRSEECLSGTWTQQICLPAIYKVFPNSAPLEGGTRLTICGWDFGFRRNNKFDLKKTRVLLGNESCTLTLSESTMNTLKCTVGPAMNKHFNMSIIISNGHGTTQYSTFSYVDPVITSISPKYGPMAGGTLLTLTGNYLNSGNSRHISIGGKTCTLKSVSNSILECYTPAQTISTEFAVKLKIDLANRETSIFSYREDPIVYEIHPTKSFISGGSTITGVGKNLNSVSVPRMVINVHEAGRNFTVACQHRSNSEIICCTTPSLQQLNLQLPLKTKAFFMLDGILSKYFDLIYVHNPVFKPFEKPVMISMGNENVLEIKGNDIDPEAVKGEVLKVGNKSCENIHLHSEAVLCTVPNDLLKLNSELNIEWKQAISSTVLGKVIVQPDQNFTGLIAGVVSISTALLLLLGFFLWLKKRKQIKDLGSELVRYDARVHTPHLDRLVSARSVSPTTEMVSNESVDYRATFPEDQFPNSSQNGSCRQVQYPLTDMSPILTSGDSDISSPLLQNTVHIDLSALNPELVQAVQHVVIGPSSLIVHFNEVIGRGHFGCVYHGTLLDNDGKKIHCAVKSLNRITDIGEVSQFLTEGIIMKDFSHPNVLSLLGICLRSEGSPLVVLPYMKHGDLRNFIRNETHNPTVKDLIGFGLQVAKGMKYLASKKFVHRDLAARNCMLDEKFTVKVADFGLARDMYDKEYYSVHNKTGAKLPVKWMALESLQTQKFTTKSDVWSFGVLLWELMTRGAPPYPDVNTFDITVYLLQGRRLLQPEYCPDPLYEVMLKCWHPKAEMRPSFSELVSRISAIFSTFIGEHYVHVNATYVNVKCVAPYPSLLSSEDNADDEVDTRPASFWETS
Chain of Hepatocyte growth factor receptor (Homo sapiens, UniProt P08581, M1250T) (P08581 whole entry M1250T): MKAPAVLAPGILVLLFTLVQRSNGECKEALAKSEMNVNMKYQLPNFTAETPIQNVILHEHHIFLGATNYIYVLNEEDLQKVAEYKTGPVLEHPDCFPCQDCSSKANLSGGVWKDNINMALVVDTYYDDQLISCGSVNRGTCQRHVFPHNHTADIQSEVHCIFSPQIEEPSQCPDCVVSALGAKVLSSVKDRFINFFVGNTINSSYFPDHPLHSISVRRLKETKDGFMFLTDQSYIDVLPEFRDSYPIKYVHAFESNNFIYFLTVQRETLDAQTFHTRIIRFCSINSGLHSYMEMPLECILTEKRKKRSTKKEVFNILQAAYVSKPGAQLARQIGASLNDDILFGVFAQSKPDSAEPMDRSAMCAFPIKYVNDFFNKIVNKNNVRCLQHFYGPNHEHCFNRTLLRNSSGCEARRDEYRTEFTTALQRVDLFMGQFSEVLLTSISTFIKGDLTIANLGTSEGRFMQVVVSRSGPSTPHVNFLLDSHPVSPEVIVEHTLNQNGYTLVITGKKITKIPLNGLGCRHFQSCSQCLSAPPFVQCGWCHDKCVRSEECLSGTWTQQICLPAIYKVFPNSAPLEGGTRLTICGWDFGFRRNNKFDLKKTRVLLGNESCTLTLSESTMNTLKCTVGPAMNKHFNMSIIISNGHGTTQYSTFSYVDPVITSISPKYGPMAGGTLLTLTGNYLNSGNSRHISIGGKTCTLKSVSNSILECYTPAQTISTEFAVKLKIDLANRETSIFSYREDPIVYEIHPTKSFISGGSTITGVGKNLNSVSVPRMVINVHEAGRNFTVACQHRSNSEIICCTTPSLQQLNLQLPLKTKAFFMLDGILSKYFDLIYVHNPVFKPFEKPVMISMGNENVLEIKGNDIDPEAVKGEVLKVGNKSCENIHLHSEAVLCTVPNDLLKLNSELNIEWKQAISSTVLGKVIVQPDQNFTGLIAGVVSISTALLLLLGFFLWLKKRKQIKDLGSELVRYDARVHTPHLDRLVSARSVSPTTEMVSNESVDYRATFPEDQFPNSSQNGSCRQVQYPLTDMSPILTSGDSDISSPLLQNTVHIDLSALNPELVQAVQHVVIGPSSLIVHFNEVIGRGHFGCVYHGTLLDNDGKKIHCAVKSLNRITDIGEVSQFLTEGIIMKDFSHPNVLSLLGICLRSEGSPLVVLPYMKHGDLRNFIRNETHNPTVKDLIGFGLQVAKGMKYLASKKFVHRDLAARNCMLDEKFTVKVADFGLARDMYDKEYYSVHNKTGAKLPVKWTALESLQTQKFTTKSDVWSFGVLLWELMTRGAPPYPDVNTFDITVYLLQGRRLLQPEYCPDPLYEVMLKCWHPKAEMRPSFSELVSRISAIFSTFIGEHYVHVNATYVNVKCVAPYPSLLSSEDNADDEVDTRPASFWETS

Structure (SMILES) | IC50 (SK-BR-3) | IC50 (MDA-MB-231 [1]) | IC50 [2] | inhibition [3] | IC50 (MCF7) | Activity (MDA-MB-231 [4]) | IC50 (BT-474) | IC50 (MDA-MB-468) | inhibition [5] | Activity (MDA-MB-231 [6]) | IC50 (HL-60) | IC50 (A549) | viability at 72 h, 20 µM [8] | also measured
O=C1N[C@@H](Cc2c[nH]c3ccccc23)C(=O)N/C1=C/c1cnc[nH]1 | 40 µM | 31.8 µM | 23.8 µM | 0% | 40 µM | 83% | 40 µM | 40 µM | 10.2% | 46.1% |  |  |  | 
C=CC(C)(C)[C@@]12C=C(O)C(=O)N3/C(=C/c4cn([C@H]5C[C@@]6(O)O[C@@H]7C[C@@]6(C)[C@]6(C[C@]8(C)CCC(C)(C)[C@@H]8[C@@H]76)[C@@H]5C)cn4)C(=O)N[C@]31N(OC)c1ccccc12 |  |  |  |  |  |  |  |  |  |  | 1.8 µM | 1.8 µM |  | IC50 (MOLT-4): 1.8 µM; IC50 (Bel-7402): 1.8 µM
C=CC(C)(C)[C@@]12C=C(O)C(=O)N3/C(=C/c4cnc[nH]4)C(=O)N[C@]31N(OC)c1ccccc12 | 2.8 µM | 6.8 µM | 3.2 µM | 56.3% | 1.9 µM |  | 2.7 µM | 8.9 µM | 88% |  | 7.4 µM | 19.9 µM | 74.4% | viability at 72 h, 10 µM [7]: 98.8%; IC50 [9]: 2.1 µM; viability at 72 h, 5 µM [10]: 100%; inhibition [11]: Active; viability at 72 h, 30 µM [12]: 48.9%; inhibition in vivo at 10 mg/kg (MDA-MB-231 [13]): 65%; inhibition at 50 µM (MDA-MB-231 [14]): 9.4%; IC50 [15]: 4.2 µM; inhibition [15]: Dose-dependent effect; Activity [16]: Non-Toxic; Activity (MDA-MB-231 [17]): Dose-dependent effect; IC50 (T47D): > 40 µM; inhibition (MDA-MB-231 [18]): inactive; inhibition at 25 µM (MDA-MB-231 [19]): 2.5%; IC50 (MDA-MB-231 [20]): 1.8 µM; Activity (MDA-MB-231 [21]): 57.5%; Activity (MDA-MB-231 [22]): 30.7%
C=CC(C)(C)[C@@]12C[C@H]3C(=O)N/C(=C/c4c[nH]cn4)C(=O)N3[C@@H]1Nc1ccccc12 [ROQUEFORTINE C] | 23.4 µM | 23.5 µM | 24.4 µM | 39.7% | 21.7 µM | 79.3% | 29.6 µM | 28.6 µM | 59.7% | 47.6% |  |  | 98.4% | 

— ChEMBL document CHEMBL4715690 (Bioorg Med Chem, 2016)
